Key:
Assay type in all cases: functional
SK-MEL-2 = assay: Growth inhibition of human SK-MEL-2 cells at 10 uM after 48 hrs by coulter counting; settings: SK-MEL-2, 48 h, read-out: GI
Outline: (§1)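 Single-dose primary screen across the full NCI 60-cell-line panel. Stocks were made in DMSO and diluted in PBS to a final DMSO below 1%. Cultures at 6 × 10⁴ cells/ml were run in duplicate wells alongside PBS/DMSO vehicle controls at 37 °C in humidified 5% CO₂. Data were expressed as percent growth of treated cells.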

M14 = assay: Growth inhibition of human M14 cells at 10 uM after 48 hrs by coulter counting; settings: M14, 48 h, read-out: GI; outline: as §1
HCT-15 = assay: Growth inhibition of human HCT15 cells at 10 uM after 48 hrs by coulter counting; settings: HCT-15, 48 h, read-out: GI; outline: as §1
NCI-H23 = assay: Growth inhibition of human NCI-H23 cells at 10 uM after 48 hrs by coulter counting; settings: NCI-H23, 48 h, read-out: GI; outline: as §1
DU-145 = assay: Growth inhibition of human DU145 cells at 10 uM after 48 hrs by coulter counting; settings: DU-145, 48 h, read-out: GI; outline: as §1
ACHN = assay: Growth inhibition of human ACHN cells at 10 uM after 48 hrs by coulter counting; settings: read-out: GI; outline: as §1
NCI/ADR-RES = assay: Growth inhibition of human NCI/ADR-RES cells at 10 uM after 48 hrs by coulter counting; settings: read-out: GI; outline: as §1
NCI-H226 = assay: Growth inhibition of human NCI-H226 cells at 10 uM after 48 hrs by coulter counting; settings: NCI-H226, 48 h, read-out: GI; outline: as §1
U-251 = assay: Growth inhibition of human U251 cells at 10 uM after 48 hrs by coulter counting; settings: U-251, 48 h, read-out: GI
Outline: (§2)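 Single-dose screen in the NCI 60 human tumor cell line panel (nine subpanels). Compounds dissolved in DMSO and diluted in phosphate buffered saline, keeping final DMSO below 1%. Added in duplicate wells to cells at 6 × 10⁴ cells/ml. Controls held PBS and DMSO at matching dilutions. Incubated at 37 °C, humidified, 5% CO₂. Reported as percent growth of treated cells.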

SK-MEL-28 = assay: Growth inhibition of human SK-MEL-28 cells at 10 uM after 48 hrs by coulter counting; settings: SK-MEL-28, 48 h, read-out: GI; outline: as §1
SNB-75 = assay: Growth inhibition of human SNB75 cells at 10 uM after 48 hrs by coulter counting; settings: SNB-75, 48 h, read-out: GI; outline: as §1
UACC-257 = assay: Growth inhibition of human UACC257 cells at 10 uM after 48 hrs by coulter counting; settings: UACC-257, 48 h, read-out: GI; outline: as §2
CAKI-1 = assay: Growth inhibition of human Caki1 cells at 10 uM after 48 hrs by coulter counting; settings: CAKI-1, 48 h, read-out: GI; outline: as §1
HCT-116 = assay: Growth inhibition of human HCT116 cells at 10 uM after 48 hrs by coulter counting; settings: HCT-116, 48 h, read-out: GI; outline: as §1
HL-60(TB) = assay: Growth inhibition of human HL-60(TB) cells at 10 uM after 48 hrs by coulter counting; settings: HL-60, 48 h, read-out: GI
Outline: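 Test compound was dissolved in DMSO and diluted in phosphate-buffered saline to a final DMSO level below 1%. Dilutions were plated in duplicate with cell culture at 6 × 10⁴ cells/ml. Vehicle controls held PBS and DMSO at matching dilutions. Incubation was at 37 °C, humidified, under 5% CO₂. Data were reported as percent growth of treated cells.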

MOLT-4 = assay: Growth inhibition of human MOLT4 cells at 10 uM after 48 hrs by coulter counting; settings: MOLT-4, 48 h, read-out: GI; outline: as §1
T47D = assay: Growth inhibition of human T47D cells at 10 uM after 48 hrs by coulter counting; settings: read-out: GI; outline: as §2
MCF7 = assay: Growth inhibition of human MCF7 cells at 10 uM after 48 hrs by coulter counting; settings: MCF7, 48 h, read-out: GI; outline: as §1
OVCAR-8 = assay: Growth inhibition of human OVCAR8 cells at 10 uM after 48 hrs by coulter counting; settings: OVCAR-8, 48 h, read-out: GI; outline: as §1
MDA-MB-435 = assay: Growth inhibition of human MDA-MB-435 cells at 10 uM after 48 hrs by coulter counting; settings: MDA-MB-435, 48 h, read-out: GI; outline: as §1
SK-MEL-5 = assay: Growth inhibition of human SK-MEL-5 cells at 10 uM after 48 hrs by coulter counting; settings: SK-MEL-5, 48 h, read-out: GI; outline: as §1
UO-31 = assay: Growth inhibition of human UO31 cells at 10 uM after 48 hrs by coulter counting; settings: UO-31, 48 h, read-out: GI; outline: as §2
SNB-19 = assay: Growth inhibition of human SNB19 cells at 10 uM after 48 hrs by coulter counting; settings: SNB-19, 48 h, read-out: GI; outline: as §1
[1] = Growth inhibition of human NCI-322M cells at 10 uM after 48 hrs by coulter counting; settings: read-out: GI; outline: as §1
RPMI-8226 = assay: Growth inhibition of human RPMI8226 cells at 10 uM after 48 hrs by coulter counting; settings: RPMI-8226, 48 h, read-out: GI; outline: as §1
HT-29 = assay: Growth inhibition of human HT-29 cells at 10 uM after 48 hrs by coulter counting; settings: HT-29, 48 h, read-out: GI; outline: as §1
SF-295 = assay: Growth inhibition of human SF295 cells at 10 uM after 48 hrs by coulter counting; settings: SF-295, 48 h, read-out: GI; outline: as §1
EKVX = assay: Growth inhibition of human EKVX cells at 10 uM after 48 hrs by coulter counting; settings: read-out: GI; outline: as §1
TK-10 = assay: Growth inhibition of human TK10 cells at 10 uM after 48 hrs by coulter counting; settings: TK-10, 48 h, read-out: GI; outline: as §2
CCRF-CEM = assay: Growth inhibition of human CCRF-CEM cells at 10 uM after 48 hrs by coulter counting; settings: read-out: GI; outline: as §1
NCI-H460 = assay: Growth inhibition of human NCI-H460 cells at 10 uM after 48 hrs by coulter counting; settings: NCI-H460, 48 h, read-out: GI; outline: as §1
SF-268 = assay: Growth inhibition of human SF268 cells at 10 uM after 48 hrs by coulter counting; settings: SF-268, 48 h, read-out: GI; outline: as §1
A549 = assay: Growth inhibition of human A549 cells at 10 uM after 48 hrs by coulter counting; settings: A549, 48 h, read-out: GI; outline: as §1
K562 = assay: Growth inhibition of human K562 cells at 10 uM after 48 hrs by coulter counting; settings: K562, 48 h, read-out: GI; outline: as §1
A498 = assay: Growth inhibition of human A498 cells at 10 uM after 48 hrs by coulter counting; settings: A498, 48 h, read-out: GI; outline: as §1
NCI-H522 = assay: Growth inhibition of human NCI-H522 cells at 10 uM after 48 hrs by coulter counting; settings: NCI-H522, 48 h, read-out: GI; outline: as §1
HOP-62 = assay: Growth inhibition of human HOP62 cells at 10 uM after 48 hrs by coulter counting; settings: HOP-62, 48 h, read-out: GI; outline: as §1
UACC-62 = assay: Growth inhibition of human UACC62 cells at 10 uM after 48 hrs by coulter counting; settings: UACC-62, 48 h, read-out: GI; outline: as §2
KM12 = assay: Growth inhibition of human KM12 cells at 10 uM after 48 hrs by coulter counting; settings: KM12, 48 h, read-out: GI; outline: as §1
LOX IMVI = assay: Growth inhibition of human LOXIMVI cells at 10 uM after 48 hrs by coulter counting; settings: read-out: GI; outline: as §1
786-0 = assay: Growth inhibition of human 786-0 cells at 10 uM after 48 hrs by coulter counting; settings: 786-0, 48 h, read-out: GI; outline: as §1
BT-549 = assay: Growth inhibition of human BT549 cells at 10 uM after 48 hrs by coulter counting; settings: BT-549, 48 h, read-out: GI; outline: as §1
SN12C = assay: Growth inhibition of human SN12C cells at 10 uM after 48 hrs by coulter counting; settings: read-out: GI; outline: as §1

With `CCN1CC2=C(N=C3SC=C(C)N3C2c2ccc(OC)cc2)/C(=C/c2ccc(OC)cc2)C1` (stereo not drawn) the inhibition of growth at 10 µM (SK-MEL-2) was > 10%, the inhibition of growth at 10 µM (M14) was > 10% and the inhibition of growth at 10 µM (HCT-15) was > 10%. The inhibition of growth at 10 µM (NCI-H23) was > 10%, the inhibition of growth at 10 µM (DU-145) was > 10% and the inhibition of growth at 10 µM (ACHN) was > 10%. The inhibition of growth at 10 µM (NCI/ADR-RES) was > 10%, the inhibition of growth at 10 µM (NCI-H226) was > 10% and the inhibition of growth at 10 µM (U-251) was > 10%. For the same compound, the inhibition of growth at 10 µM (SK-MEL-28) was > 10%, the inhibition of growth at 10 µM (SNB-75) was 12.5% and the inhibition of growth at 10 µM (UACC-257) was > 10%. For the same compound, the inhibition of growth at 10 µM (CAKI-1) was > 10%, the inhibition of growth at 10 µM (HCT-116) was > 10% and the inhibition of growth at 10 µM (HL-60(TB)) was > 10%. The inhibition of growth at 10 µM (MOLT-4) was > 10%, the inhibition of growth at 10 µM (T47D) was > 10% and the inhibition of growth at 10 µM (MCF7) was > 10%. The inhibition of growth at 10 µM (OVCAR-8) was > 10%, the inhibition of growth at 10 µM (MDA-MB-435) was > 10% and the inhibition of growth at 10 µM (SK-MEL-5) was > 10%. For the same compound, the inhibition of growth at 10 µM (UO-31) was 35.5%, the inhibition of growth at 10 µM (SNB-19) was > 10% and the inhibition of growth at 10 µM [1] was > 10%. For the same compound, the inhibition of growth at 10 µM (RPMI-8226) was > 10%, the inhibition of growth at 10 µM (HT-29) was > 10% and the inhibition of growth at 10 µM (SF-295) was > 10%. For the same compound, the inhibition of growth at 10 µM (EKVX) was > 10%, the inhibition of growth at 10 µM (TK-10) was > 10% and the inhibition of growth at 10 µM (CCRF-CEM) was > 10%. The inhibition of growth at 10 µM (NCI-H460) was > 10%, the inhibition of growth at 10 µM (SF-268) was > 10% and the inhibition of growth at 10 µM (A549) was > 10%. For the same compound, the inhibition of growth at 10 µM (K562) was > 10%, the inhibition of growth at 10 µM (A498) was > 10% and the inhibition of growth at 10 µM (NCI-H522) was > 10%. For the same compound, the inhibition of growth at 10 µM (HOP-62) was > 10%, the inhibition of growth at 10 µM (UACC-62) was > 10% and the inhibition of growth at 10 µM (KM12) was > 10%. For the same compound, the inhibition of growth at 10 µM (LOX IMVI) was > 10%, the inhibition of growth at 10 µM (786-0) was > 10% and the inhibition of growth at 10 µM (BT-549) was > 10%. The inhibition of growth at 10 µM (SN12C) was > 10%.

From ChEMBL document CHEMBL1926614, “Substituted thiazoles V. synthesis and antitumor activity of novel thiazolo[2,3-b]quinazoline and pyrido[4,3-d]thiazolo[3,2-a]pyrimidine analogues” (2012)
